Columns and labels:
Format in all cases: functional
Lymphoma cell line [1] = assay: Ability to reverse the multidrug resistance (MDR) of mouse Lymphoma cells, fluorescence activity ratio at 20 ug/mL.
How it was run: (§1)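 Rhodamine 123 accumulation by flow cytometry. MDR1-transduced L5178 mouse lymphoma cells and parental L5178Y cells at 2 × 10^6/mL in serum-free McCoy's 5A. Compound from DMSO stock for 10 min at room temperature, then 5.2 µM rhodamine 123 for 20 min at 37 °C, with two washes. Activity ratio: treated/untreated fluorescence of MDR cells divided by treated/untreated fluorescence of parental cells.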

Lymphoma cell line [2] = assay: Ability to reverse the multidrug resistance (MDR) of mouse Lymphoma cells, FL-1at 20 ug/mL; parameters: reference not given here
How it was run: (§2)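 L5178 mouse T-cell lymphoma cells carrying the MDR1 gene (via pHa MDR1/A retrovirus, kept under 60 ng/mL colchicine), with the L5178Y parent line. Cells grown in McCoy's 5A with 10% heat-inactivated horse serum. Cells at 2 × 10^6/mL in serum-free medium were given compound (1.0 mg/mL DMSO stock) for 10 min at room temperature. Rhodamine 123 (5.2 µM final) was then added for 20 min at 37 °C. Cells were washed twice, resuspended in PBS, and read by flow cytometry for FSC, SSC and FL-1.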

Lymphoma cell line [3] = assay: Ability to reverse the multidrug resistance (MDR) of mouse Lymphoma cells, fluorescence activity ratio at 2 ug/mL.; how it was run: as §1
Lymphoma cell line [4] = assay: Ability to reverse the multidrug resistance (MDR) of mouse Lymphoma cells, FL-1at 2 ug/mL; parameters: reference not given here; how it was run: as §2
Lymphoma cell line [5] = assay: Ability to reverse the multidrug resistance (MDR) of mouse Lymphoma cells, by shrinkage (FSC) at 2 ug/mL.; how it was run: as §2
Lymphoma cell line [6] = assay: Ability to reverse the multidrug resistance (MDR) of mouse Lymphoma cells, by Granulation (SSC) at 20 ug/mL.; how it was run: as §2
Lymphoma cell line [7] = assay: Ability to reverse the multidrug resistance (MDR) of mouse Lymphoma cells, by shrinkage (FSC) at 20 ug/mL.; how it was run: as §2
Lymphoma cell line [8] = assay: Ability to reverse the multidrug resistance (MDR) of mouse Lymphoma cells, by Granulation (SSC) at 2 ug/mL.; how it was run: as §2
Lymphoma cell line [9] = assay: Ability to reverse the multidrug resistance (MDR) of mouse Lymphoma cells, by shrinkage (FSC) at 4 ug/mL.; how it was run: as §2
Lymphoma cell line [10] = assay: Ability to reverse the multidrug resistance (MDR) of mouse Lymphoma cells, FL-1at 4 ug/mL; how it was run: as §2
Lymphoma cell line [11] = assay: Ability to reverse the multidrug resistance (MDR) of mouse Lymphoma cells, fluorescence activity ratio at 4 ug/mL.; how it was run: as §1
Lymphoma cell line [12] = assay: Ability to reverse the multidrug resistance (MDR) of mouse Lymphoma cells, by Granulation (SSC) at 4 ug/mL.; how it was run: as §2
Lymphoma cell line [13] = assay: Ability to reverse the multidrug resistance (MDR) of mouse Lymphoma cells, fluorescence activity ratio at 5 ug/mL.; how it was run: as §1
Lymphoma cell line [14] = assay: Ability to reverse the multidrug resistance (MDR) of mouse Lymphoma cells, by shrinkage (FSC) at 5 ug/mL.; how it was run: as §2
Lymphoma cell line [15] = assay: Ability to reverse the multidrug resistance (MDR) of mouse Lymphoma cells, by Granulation (SSC) at 5 ug/mL.; how it was run: as §2
Lymphoma cell line [16] = assay: Ability to reverse the multidrug resistance (MDR) of mouse Lymphoma cells, FL-1at 5 ug/mL; how it was run: as §2

SMILES	Fluorescence activity ratio (Lymphoma cell line [1])	FL-1 (Lymphoma cell line [2])	Fluorescence activity ratio (Lymphoma cell line [3])	FL-1 (Lymphoma cell line [4])	FSC (Lymphoma cell line [5])	SSC (Lymphoma cell line [6])	FSC (Lymphoma cell line [7])	SSC (Lymphoma cell line [8])	FSC (Lymphoma cell line [9])	FL-1 (Lymphoma cell line [10])	Fluorescence activity ratio (Lymphoma cell line [11])	SSC (Lymphoma cell line [12])	Fluorescence activity ratio (Lymphoma cell line [13])	FSC (Lymphoma cell line [14])	SSC (Lymphoma cell line [15])	FL-1 (Lymphoma cell line [16])
CC(=O)O[C@@H]1[C@@H](OC(C)=O)C(C)(C)/C=C/[C@H](C)[C@H](OC(C)=O)[C@@]2(OC(C)=O)C[C@H](C)[C@H](OC(=O)c3ccccc3)/C2=C\[C@](C)(O)[C@@H]1OC(C)=O	4.86	41.9	4.31	37.12	641.56	175.29	658.03	166.49								
CC(=O)O[C@@H]1[C@@H](OC(C)=O)C(C)(C)/C=C/[C@H](C)C(=O)[C@@]2(OC(C)=O)C[C@@H](C)[C@H](OC(=O)c3ccccc3)/C2=C\[C@](C)(O)[C@@H]1OC(C)=O	6.7	401.98	8.87	532.78	562.62	232.7	565.55	237.88								
CC(=O)O[C@@H]1[C@@H](OC(C)=O)C(C)(C)/C=C/[C@H](C)[C@H](OC(C)=O)[C@@]2(OC(C)=O)C[C@@H](C)[C@H](OC(=O)c3ccccc3)[C@@H]2/C=C(\C)[C@@H]1O	34.79	299.93	20.98	180.81	653.55	167.73	654.67	165.87								
C=C1[C@H](OC(C)=O)[C@@H](O)[C@@H](OC(=O)c2cccnc2)C(C)(C)/C=C/[C@H](C)[C@H](OC(C)=O)[C@@]2(O)C[C@@](C)(OC(C)=O)[C@H](OC(=O)c3ccccc3)[C@@H]2[C@H]1OC(C)=O	71.98	878.14	12.75	155.62	632.81	291.38	636.35	301.64								
C=C1[C@H](OC(=O)C(C)C)[C@@H](OC(C)=O)[C@@H](OC(C)=O)C(C)(C)/C=C/[C@@H](C)C(=O)[C@@]2(OC(C)=O)C[C@@](C)(OC(C)=O)[C@H](OC(C)=O)[C@@H]2[C@H]1OC(C)=O	14.75	444.35	5.52	166.44	589.78	254.87	620.4	246.26								
C=C1[C@H](OC(C)=O)[C@@H](OC(C)=O)[C@@H](OC(C)=O)C(C)(C)/C=C/[C@H](C)[C@H](OC(C)=O)[C@@]2(O)C[C@@](C)(OC(C)=O)[C@H](OC(=O)c3ccccc3)[C@@H]2[C@H]1OC(C)=O	29.48	888.3	16.77	505.23	577.39	239.54	587.54	239.85								
C=C1[C@H](OC(=O)C(C)C)[C@H](OC(=O)C(C)C)[C@@H](OC(C)=O)C(C)(C)[C@@H]2O[C@H]2[C@@H](C)C(=O)[C@@]2(OC(C)=O)C[C@@](C)(OC(C)=O)[C@H](OC(C)=O)[C@@H]2[C@H]1OC(C)=O	3.96	34.14	3.71	31.98	659.4	176.12	667.76	165.11								
CC(=O)O[C@@H]1[C@@H](OC(C)=O)C(C)(C)/C=C/[C@H](C)C(=O)[C@@]2(OC(C)=O)C[C@@H](C)[C@H](OC(=O)c3ccccc3)/C2=C\[C@](C)(OC(C)=O)[C@@H]1OC(C)=O	16.08	965.2	10.57	634.88	561.94	228.49	563.73	238.57								
C=C1[C@H](OC(C)=O)C[C@@H](OC(=O)c2cccnc2)C(C)(C)/C=C/[C@@H](C)C(=O)[C@@]2(OC(C)=O)C[C@H](C)[C@H](OC(C)=O)[C@@H]2[C@H]1OC(C)=O	74.27	906.08	34.74	423.87	634.95	297.54	640.31	300.61								
CC(=O)O[C@@H]1[C@@H](OC(C)=O)C(C)(C)/C=C/[C@H](C)C(=O)C2(OC(C)=O)C[C@@](C)(O)[C@H](OC(=O)c3ccccc3)/C2=C\[C@](C)(OC(C)=O)[C@@H]1OC(C)=O (stereo partly drawn)	12.73	764.3	8.75	525.32	558.57	231.39	555.8	235.31								
C=C1[C@H](OC(=O)C(C)C)[C@@H](O)[C@@H](OC(C)=O)C(C)(C)/C=C/[C@H](C)[C@H](OC(C)=O)[C@@]2(O)C[C@@](C)(OC(C)=O)[C@H](OC(=O)c3ccccc3)[C@@H]2[C@H]1OC(C)=O			6.3	90.12	625.31			333.78	638.02	32.37	2.26	335.77				
C=C1[C@H](OC(C)=O)CC(=O)C(C)(C)/C=C/[C@@H](C)C(=O)[C@@]2(OC(C)=O)C[C@@](C)(OC(C)=O)[C@H](OC(C)=O)[C@@H]2[C@H]1OC(C)=O [ESULATIN B]	7.83	95.54	2.58	31.47	642.45	307.84	631.19	313.58								
C=C1[C@H](OC(C)=O)C[C@@H](OC(C)=O)C(C)(C)/C=C/[C@@H](C)C(=O)[C@@]2(OC(C)=O)C[C@@](C)(OC(C)=O)[C@H](OC(C)=O)[C@@H]2[C@H]1OC(C)=O [ESULATIN D]			2.47	35.43	626.3			336.52	638.32	57.73	4.03	339.15				
COc1ccc(CCN(C)CCCC(C#N)(c2ccc(OC)c(OC)c2)C(C)C)cc1OC (stereo not drawn) [VERAPAMIL]													8.27	569.63	177.48	170.3

Reference: ChEMBL document CHEMBL1135458, “Discovery and biological evaluation of a new family of potent modulators of multidrug resistance: reversal of multidrug resistance of mouse lymphoma cells by new natural jatrophane diterpenoids isolated from Euphorbia species” (2002)
